The test system of assay [1] is Muscarinic acetylcholine receptor M2 (Cavia porcellus). The experiment in a line: Palpha towards Muscarinic acetylcholine receptor M2 in guinea pig using [3H]NMS as a radioligand.
Assay [2] shares this test system. Nature of the assay: Palpha towards Muscarinic acetylcholine receptor M2 in guinea pig using [3H]-AF-DX 384 as a radioligand.
Assay [3] shares this test system. The experiment in a line: Half-maximally reduction towards muscarinic 2 receptor in guinea pig using [3H]-AF-DX 384 as a radioligand.
Assay [4] has the same test system. The experiment in a line: Binding affinity towards Muscarinic acetylcholine receptor M2 in guinea pig using [3H]-NMS as a radioligand.
Assay [5] shares this test system. The experiment in a line: Emax dissociation towards Muscarinic acetylcholine receptor M2 in guinea pig using [3H]NMS as a radioligand.
For assay [6] the test system is unchanged. The experiment in a line: Half-maximal reduction towards Muscarinic acetylcholine receptor M2 in guinea pig using [3H]NMS as a radioligand.
The test system is the same in assay [7]. Nature of the assay: Emax dissociation towards Muscarinic acetylcholine receptor M2 in guinea pig using [3H]AF-DX 384 as a radioligand.
For assay [8] the test system is unchanged. The experiment in a line: Binding affinity towards Muscarinic acetylcholine receptor M2 in guinea pig using [3H]-AF-DX 384 as a radioligand.
Assay [9] addresses T1, Muscarinic acetylcholine receptor M2 (Sus scrofa) (UniProt P06199).
T1 sequence (whole entry): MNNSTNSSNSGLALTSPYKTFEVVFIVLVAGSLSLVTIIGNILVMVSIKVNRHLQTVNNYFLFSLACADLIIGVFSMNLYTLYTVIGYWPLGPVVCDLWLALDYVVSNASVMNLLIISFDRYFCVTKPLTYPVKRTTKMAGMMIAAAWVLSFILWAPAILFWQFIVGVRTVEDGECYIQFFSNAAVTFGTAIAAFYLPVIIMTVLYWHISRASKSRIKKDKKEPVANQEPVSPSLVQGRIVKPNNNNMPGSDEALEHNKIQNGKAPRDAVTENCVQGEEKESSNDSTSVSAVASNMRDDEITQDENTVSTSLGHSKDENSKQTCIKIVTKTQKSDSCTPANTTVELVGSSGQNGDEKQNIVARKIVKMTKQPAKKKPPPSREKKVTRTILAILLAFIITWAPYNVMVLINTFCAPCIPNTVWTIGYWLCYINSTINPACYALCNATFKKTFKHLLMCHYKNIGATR
The experiment in a line: Emax dissociation towards Muscarinic acetylcholine receptor M2 in porcine heart using [3H]NMS as a radioligand. In short, it runs like this:
(§1)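 Dissociation assay at 37 °C on porcine cardiac membranes in Mg/Tris buffer, pH 7.3. Membranes were preincubated 30 min with 0.2 nM [3H]NMS, then dissociation was started with 1 μM atropine ± test compound and tracked for 120 min. Apparent dissociation rate constants k-1 against log concentration were fitted with a four-parameter logistic curve.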

In assay [10] the target is T1, Muscarinic acetylcholine receptor M2 (Sus scrofa). Nature of the assay: Palpha towards Muscarinic acetylcholine receptor M2 in porcine heart using [3H]NMS as a radioligand. In short, it runs like this: (§2)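 Porcine heart membranes with 0.2 nM [3H]NMS at 37 °C in 3 mM MgHPO4 / 50 mM Tris-HCl, pH 7.3, and varying test-compound concentrations. Incubation was 120–360 min to reach equilibrium. Nonspecific binding was taken with 1 μM atropine. Bound label was filtered and counted. Curves were fitted to the ternary complex model of allosteric interaction. Three to four independent experiments.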

For assay [11] the target is unchanged. The experiment in a line: Half-maximal reduction towards Muscarinic acetylcholine receptor M2 in porcine heart using [3H]NMS as a radioligand. In short, it runs like this: as §1
The target is the same in assay [12]. Nature of the assay: Binding affinity towards Muscarinic acetylcholine receptor M2 in porcine heart using [3H]NMS as a radioligand. In short, it runs like this:
as §2

The text below walks through data of ChEMBL document CHEMBL1149184, “Development of a new type of allosteric modulator of muscarinic receptors: hybrids of the antagonist AF-DX 384 and the hexamethonio derivative W84” (J Med Chem, 2004).

`CC[N+](C)(C)CCCN1C(=O)c2ccccc2C1=O`: the Palpha in assay [1] is -1.03; in [2] it was less than -2. In addition, the pEC0.5,diss in assay [3] was found to be 3.33; in assay [6] it was 3.35. The pKA was found to be 4.12 in assay [4] and 4.44 in assay [8]. The Emax,diss was 100% in [5] and 34% in assay [7].
As for `CCCN(CCCN1C(=O)c2ccccc2C1=O)CC1CCCCN1CCNC(=O)N1c2ccccc2C(=O)Nc2cccnc21` (stereo not given), in [9], the Emax,diss was 100%. The same compound registered a Palpha in assay [10] of 1.07. In addition, the pEC0.5,diss in assay [11] is 6.87. The pKA in assay [12] was 5.89.
In the same order, the values of `CCCN(CCCN1C(=O)CCC1=O)CC1CCCCN1CCNC(=O)N1c2ccccc2C(=O)Nc2cccnc21` (stereo not given) are 76%, -1.8, 4.95 and 8.01.
For `CCCCCC[N+](C)(C)CCCN1C(=O)c2ccccc2C1=O`, the Palpha in assay [1] was -1.55; in [2], -1.35. Also, the pEC0.5,diss amounted to 4.11 in assay [3] and 4.06 in assay [6]. Besides, the pKA turned out to be 5.08 in [4] and 5.8 in [8]. Also, the Emax,diss in assay [5] came to 100%; in assay [7], 82%.
`CCCN(CCC)CC1CCCCN1CCNC(=O)N1c2ccccc2C(=O)Nc2cccnc21` (stereo not given) returned an Emax,diss in [9] of 100%. In addition, the Palpha in assay [10] was less than -2. The pEC0.5,diss in [11] came out at 4.65. The pKA in assay [12] is 8.14.
Regarding `C[N+](C)(C)CCCN1C(=O)c2ccccc2C1=O`, the figures for the Palpha in assay [1] and in assay [2] were -1.21 and less than -2, respectively. In addition, the pEC0.5,diss in assay [3] worked out at 3; in assay [6] it was 3.21. For the same compound, the pKA turned out to be 3.95 in assay [4] and 4.51 in assay [8]. The Emax,diss in assay [5] worked out at 100%; in assay [7], 25%.
Take `CCC[N+](C)(C)CCCN1C(=O)c2ccccc2C1=O`: the Palpha was -0.78 in [1] and less than -2 in assay [2]. Also, the results for the pEC0.5,diss in assay [3] and in [6] were 2.98 and 3.76, respectively. For the same compound, the pKA was determined as 3.55 in [4] and 4.1 in assay [8]. Also, the Emax,diss in assay [5] stood at 90%; in assay [7], 73%.
Take `CCCN(CCCCCCN1C(=O)c2ccccc2C1=O)CC1CCCCN1CCNC(=O)N1c2ccccc2C(=O)Nc2cccnc21` (stereo not given): the Emax,diss in assay [9] is 100%. Besides, in assay [10], the Palpha is 0.05. Further, the pEC0.5,diss in assay [11] came to 6.75. The pKA in assay [12] came to 6.71.
With `C[N+](C)(CCCCCC[N+](C)(C)CCCN1C(=O)c2ccccc2C1=O)CCCN1C(=O)CCC1=O`, the values for the Palpha in assay [1] and in assay [2] were -0.49 and -1.56, respectively. The pEC0.5,diss in assay [3] came to 3.67; in assay [6] it was 4.82. Further, the figures for the pKA in [4] and in assay [8] were 5.24 and 5.93, respectively. Further, the Emax,diss came to 100% in [5] and 68% in assay [7].
For `CCCN(CCCCCC[N+](C)(C)CCCN1C(=O)c2ccccc2C1=O)CC1CCCCN1CCNC(=O)N1c2ccccc2C(=O)Nc2cccnc21` (stereo not given), the Emax,diss in assay [9] came out at 100%. The compound further had a Palpha in assay [10] of -0.58. The compound further came in with a pEC0.5,diss in [11] of 6.78. The same compound displayed a pKA in assay [12] of 6.83.
